Shown is part of a subset that was picked to be rich in hits.
Calb biofilm kill = kills Candida albicans biofilms; C. albicans biofilm + clotrimazole, Alamar Blue; inhibition, % at 6 µM; 0.14% of 85,000 active; AID 834;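 active = inhibition above 20%; inactive = inhibition below 20%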;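 also: preformed 24 hr biofilms exposed to compound for 48 hr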
bCat KO growth = beta-catenin-lacking colon tumor cell growth suppression. HCT116 beta-catenin knockout viability, CellTiter-Glo, 60 h; active compounds read low. viability, % at 10 µM. 1.5% of 140,000 active;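 active = viability at or under a set limit, the compound median less 4 SD, cut at about 6% in these data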
Lung fibro prol = blocks proliferation of human lung fibroblasts. LL 47 human lung fibroblast viability, ATP luminescence; active compounds read low. viability, % at 10 µM. 1.1% of 85,000 active. AID 719;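 active = viability at or below 50% in the single dose screen; inactive = viability above 50%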;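 also: compound exposure lasted 72 h before the ATP readout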
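Material: human LL 47 lung fibroblast cells; quantity: 1,150 cells/well; medium: IMEM plus 15% FBS; doses: 0.1% DMSO in all compound wells; timing: overnight attachment after seeding, then 72 h compound exposure at 37 °C; detection: CellTiter-Glo luminescence; measure: % viability of median cell-only signal; controls: cell-only wells, no compound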
HUVEC prolif 384 = inhibitors of human endothelial cell proliferation; HUVEC proliferation, CellTiter-Glo luminescence, 72 h; active compounds read low; viability, % at 10 µM (by protocol); 1.1% of 86,000 active;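 active = viability at or below 30%; inactive = viability above 30%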
HCT116 PTEN-null = PTEN-deleted cell growth suppression. HCT116 PTEN-null viability, CellTiter-Glo, 60 h; active compounds read low. AID 827. viability, % at 10 µM. 1.2% of 140,000 active;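 active = viability at or below a set limit, 4 SD under the median of all tested compounds, cut at about 3.7% in these data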;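 also: PTEN knockout HCT116 line with beta catenin targeted HCT116 as companion control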
H69AR growth 86K = blocks growth of human H69AR lung tumor cells; H69AR lung tumor viability, ATP luminescence, 72 h; active compounds read low; viability, % at 10 µM; 6% of 85,000 active; AID 598;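 active = viability at or below 40%; inactive = viability above 40%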;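 also: multidrug resistant small cell line overexpressing MRP-1 efflux transporter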
Hits are given with their value; . = inactive; / = no result given.

SMILES | Calb biofilm kill | bCat KO growth | Lung fibro prol | HUVEC prolif 384 | HCT116 PTEN-null | H69AR growth 86K
Cc1ccc(NC(=O)c2nnn(CC(=O)Nc3ccccc3)c2N)cc1C | . | . | . | . | . | 24.9
O=C(CSc1ncc(-c2ccc(F)cc2)[nH]1)N1CCCCC1 | . | . | / | . | . | 29.4
O=c1nc2s/c(=C\c3ccc(-c4ccccc4[N+](=O)[O-])o3)c(=O)n2nc1-c1ccccc1 | / | . | / | / | . | /
CCOc1cc(N2CCOCC2)c(OCC)cc1NC(=O)CN1CCCC1 | / | . | / | / | . | /
COc1cc2c(cc1NC(=O)C(c1ccccc1)c1ccccc1)CCCC2 | . | . | . | . | . | .
CC(=O)c1nc(N2C(=O)CC(Cc3ccccc3)C2=O)sc1C (stereo not given) | / | . | / | / | . | /
O=C(CCS(=O)(=O)c1ccccc1)Nc1nc(-c2cccs2)cs1 | / | . | / | / | . | /
COc1ccccc1-c1nnc2sc(-c3ccc(N(C)C)cc3)nn12 | / | . | / | / | . | /
C=CCOC(=O)c1[nH]c2c(c1C)C(=O)CC(c1ccco1)C2 (stereo not given) | . | . | . | . | . | 30
O=C(N/N=C/c1cc([N+](=O)[O-])ccc1N1CCNCC1)c1ccc([N+](=O)[O-])cc1 | / | 1.6 | / | / | 1.1 | /
C/C(CCc1ccc2c(c1)OCO2)=N\N=C(/N)SC1CC(=O)N(c2ccccc2F)C1=O (stereo not given) | / | . | / | / | . | /
CCCN(CCC)S(=O)(=O)c1ccc(NC(=O)COc2ccccc2)cc1 | . | . | . | . | . | .
Cc1cccc(N2CCN(C3=NC(=O)C(Cc4ccccc4)S3)CC2)c1 (stereo not given) | / | . | / | / | . | /
COc1ccc(-n2c(NCCN(C)C)nc3sc4c(c3c2=O)CCCCC4)cc1 | . | . | . | . | . | .
O=C(Nc1ccc(Cl)cc1)Nc1ccc(N2CCCC2)c(S(=O)(=O)Nc2ccccc2Cl)c1 | / | 1.9 | / | / | 1.8 | /
CCc1ccc(CCC(=O)Nc2sc3c(c2C#N)CCCC3)o1 | . | . | . | . | . | 33
CN1CCN(c2ccc(Cl)cc2NC(=O)c2ccc(S(=O)(=O)N(C)C)cc2)CC1 | / | . | / | / | . | /
O=S1(=O)Nc2c(ccc3cccnc23)-c2ccccc21 | / | 4.7 | / | / | 2.3 | /
Cc1ccc(NC(=O)C2C3/C=C\CCCCC32)cc1C (stereo not given) | / | . | / | / | . | /
CC1C/C(=C/c2cccn2C)C(=O)/C(=C/c2cccn2C)C1 (stereo not given) | . | 3.8 | . | . | . | .
O=C(CSC(=S)N1CCOCC1)Nc1nc(=O)c2ccccc2s1 | / | . | / | / | . | /
Nc1c(Br)cc2oc(-c3ccccc3)nc2c1Br | . | . | . | . | . | 22.1
CN(C)[C@@H]1CCC[C@@H]1OC(=O)C(c1ccccc1)c1ccccc1 | / | . | / | / | . | /
Cn1cccc1C(=O)Nc1nc(-c2ccccn2)cs1 | . | . | . | . | . | 35
O=C(/C=C/c1cnc2ccccc2n1)NC12CC3CC(CC(C3)C1)C2 | / | . | / | / | . | /
SMILES | Calb biofilm kill | bCat KO growth | Lung fibro prol | HUVEC prolif 384 | HCT116 PTEN-null | H69AR growth 86K
CCOc1ccc(-c2n[nH]c(C)c2Oc2ccccc2OC)c(O)c1 | . | . | . | . | . | .
COc1ccc(/C=C/C(=O)c2ccc(NC(=O)c3cccs3)cc2)cc1OC | / | 1.4 | / | / | 1.8 | /
CC(=O)n1c(Cl)c(NC(=O)CCl)c2ccccc21 | . | . | . | . | . | 1.5
COc1ccc(CC(=O)Nc2ccc(-c3noc(-c4cc(OC)c(OC)c(OC)c4)n3)cc2)cc1 | . | . | . | . | . | 21
Cc1ccccc1Nc1nnc(SCC(=O)NC(=O)Nc2ccc3c(c2)OCCO3)s1 | / | . | / | / | . | /
Cc1cc(Nc2ccccc2)n(CCO)n1 | . | . | . | . | . | .
c1ccc(-n2ncc3c(N4CCN(c5ccccn5)CC4)nc(N4CCOCC4)nc32)cc1 | . | / | . | . | / | 27.7
COc1cc2[nH]c3c(N4CCN(c5ccc(Cl)cc5)CC4)ncnc3c2cc1OC | . | . | . | . | . | 6.9
COc1ccc(-c2nc3c(Br)c(N)c(Br)cc3o2)cc1 | . | . | . | . | . | 29.1
Cc1cc(C(=O)NNC(=S)NC(=O)/C=C/c2ccccc2Cl)n[nH]1 | . | . | . | . | . | 36
Cc1ccc(OCC(=O)Sc2ccc(C)cc2)cc1 | . | . | . | . | . | 16.9
CN1CCN(c2ccccc2NC(=O)c2ccc(-c3ccc(Cl)cc3Cl)o2)CC1 | . | 5.5 | . | 5.8 | . | 32

Source: PubChem BioAssay
